One block for each molecule: values may come before it.
What was measured:
[1] = Selectivity index, ratio of CC50 for human HepG2.2.15 cells to IC50 for Hepatitis B virus infected in human HepG2.2.15 cells assessed as inhibition of HBsAg secretion; assay type: functional
Outline: (§1)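 Selectivity index computed as CC50/IC50, with CC50 from cell death of HepG2.2.15 cells after 9 days of treatment (OD 450 nm) and IC50 from 50% inhibition of HBeAg or HBsAg secretion in the same cells; medium with drug renewed every 3 d.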

[2] = tested on: Hepatitis B virus; experiment: Antiviral activity against Hepatitis B virus infected in human HepG2.2.15 cells assessed as inhibition of HBsAg secretion by ELISA; assay type: functional, organism-based; settings: HepG2 2.2.15
Outline: (§2)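 HepG2.2.15 cells (MEM, 10% FBS, 380 µg/ml G418) seeded at 1×10^5 cells/ml, held 24 h at 37 °C, then treated with various drug concentrations; medium with drug renewed every 3 d for up to 9 d. Culture medium sampled on days 3, 6 and 9, stored at -20 °C, and assayed for secreted antigen. Lamivudine as positive control; IC50 = 50% inhibition of secretion; means of at least two experiments.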

[3] = tested on: Hepatitis B virus; experiment: Antiviral activity against Hepatitis B virus infected in human HepG2.2.15 cells assessed as inhibition of HBeAg secretion by ELISA; assay type: functional, organism-based; settings: HepG2 2.2.15; outline: as §2
[4] = Selectivity index, ratio of CC50 for human HepG2.2.15 cells to IC50 for Hepatitis B virus infected in human HepG2.2.15 cells assessed as inhibition of HBeAg secretion; assay type: functional; outline: as §1
[5] = Cytotoxicity against human HepG2.2.15 cells assessed as cell death after 9 days by MTT assay; assay type: cell-based, HepG2 2.2.15
Outline: (§3)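 HepG2.2.15 cells (MEM, 10% FBS, 380 µg/ml G418, 37 °C, 5% CO2) seeded at 1×10^5 cells/ml, cultured 24 h, then exposed to various drug concentrations; drug-containing medium renewed every 3 d. OD read at 450 nm after 9 days; percent cell death calculated; CC50 = concentration killing 50% of cells. Means of at least two experiments.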

[6] = tested on: Hepatitis B virus; experiment: Antiviral activity against Hepatitis B virus infected in human HepG2.2.15 cells assessed as inhibition of HBeAg secretion at 300 uM after 3 days by ELISA; assay type: functional; settings: HepG2 2.2.15, 72 h; outline: as §2
[7] = tested on: Hepatitis B virus; experiment: Antiviral activity against Hepatitis B virus infected in human HepG2.2.15 cells assessed as inhibition of HBsAg secretion at 300 uM after 6 days by ELISA; assay type: functional; settings: HepG2 2.2.15, 144 h; outline: as §2
[8] = tested on: Hepatitis B virus; experiment: Antiviral activity against Hepatitis B virus infected in human HepG2.2.15 cells assessed as inhibition of HBeAg secretion at 37.5 uM after 6 days by ELISA; assay type: functional; settings: HepG2 2.2.15, 144 h; outline: as §2
[9] = tested on: Hepatitis B virus; experiment: Antiviral activity against Hepatitis B virus infected in human HepG2.2.15 cells assessed as inhibition of HBsAg secretion at 300 uM after 3 days by ELISA; assay type: functional; settings: HepG2 2.2.15, 72 h; outline: as §2
[10] = tested on: Hepatitis B virus; experiment: Antiviral activity against Hepatitis B virus infected in human HepG2.2.15 cells assessed as inhibition of HBeAg secretion at 75 uM after 3 days by ELISA; assay type: functional; settings: HepG2 2.2.15, 72 h; outline: as §2
[11] = tested on: Hepatitis B virus; experiment: Antiviral activity against Hepatitis B virus infected in human HepG2.2.15 cells assessed as inhibition of HBsAg secretion at 150 uM after 9 days by ELISA; assay type: functional; settings: HepG2 2.2.15, 216 h; outline: as §2
[12] = tested on: Hepatitis B virus; experiment: Antiviral activity against Hepatitis B virus infected in human HepG2.2.15 cells assessed as inhibition of HBeAg secretion at 150 uM after 3 days by ELISA; assay type: functional; settings: HepG2 2.2.15, 72 h; outline: as §2
[13] = tested on: Hepatitis B virus; experiment: Antiviral activity against Hepatitis B virus infected in human HepG2.2.15 cells assessed as cell survival at 300 uM after 9 days (reference value: 100%); assay type: functional; settings: HepG2 2.2.15, 216 h; outline: as §3
[14] = tested on: Hepatitis B virus; experiment: Antiviral activity against Hepatitis B virus infected in human HepG2.2.15 cells assessed as inhibition of HBsAg secretion at 300 uM after 9 days by ELISA; assay type: functional; settings: HepG2 2.2.15, 216 h; outline: as §2
[15] = tested on: Hepatitis B virus; experiment: Antiviral activity against Hepatitis B virus infected in human HepG2.2.15 cells assessed as inhibition of HBeAg secretion at 150 uM after 9 days by ELISA; assay type: functional; settings: HepG2 2.2.15, 216 h; outline: as §2
[16] = tested on: Hepatitis B virus; experiment: Antiviral activity against Hepatitis B virus infected in human HepG2.2.15 cells assessed as cell survival at 37.5 uM after 9 days (reference value: 100%); assay type: functional; settings: HepG2 2.2.15, 216 h; outline: as §3
[17] = tested on: Hepatitis B virus; experiment: Antiviral activity against Hepatitis B virus infected in human HepG2.2.15 cells assessed as inhibition of HBeAg secretion at 75 uM after 9 days by ELISA; assay type: functional; settings: HepG2 2.2.15, 216 h; outline: as §2
[18] = tested on: Hepatitis B virus; experiment: Antiviral activity against Hepatitis B virus infected in human HepG2.2.15 cells assessed as inhibition of HBsAg secretion at 37.5 uM after 9 days by ELISA; assay type: functional; settings: HepG2 2.2.15, 216 h; outline: as §2
[19] = tested on: Hepatitis B virus; experiment: Antiviral activity against Hepatitis B virus infected in human HepG2.2.15 cells assessed as cell survival at 75 uM after 9 days (reference value: 100%); assay type: functional; settings: HepG2 2.2.15, 216 h; outline: as §3
[20] = tested on: Hepatitis B virus; experiment: Antiviral activity against Hepatitis B virus infected in human HepG2.2.15 cells assessed as inhibition of HBeAg secretion at 37.5 uM after 9 days by ELISA; assay type: functional; settings: HepG2 2.2.15, 216 h; outline: as §2
[21] = tested on: Hepatitis B virus; experiment: Antiviral activity against Hepatitis B virus infected in human HepG2.2.15 cells assessed as inhibition of HBsAg secretion at 75 uM after 6 days by ELISA; assay type: functional; settings: HepG2 2.2.15, 144 h; outline: as §2
[22] = tested on: Hepatitis B virus; experiment: Antiviral activity against Hepatitis B virus infected in human HepG2.2.15 cells assessed as inhibition of HBeAg secretion at 37.5 uM after 3 days by ELISA; assay type: functional; settings: HepG2 2.2.15, 72 h; outline: as §2
[23] = tested on: Hepatitis B virus; experiment: Antiviral activity against Hepatitis B virus infected in human HepG2.2.15 cells assessed as inhibition of HBeAg secretion at 75 uM after 6 days by ELISA; assay type: functional; settings: HepG2 2.2.15, 144 h; outline: as §2
[24] = tested on: Hepatitis B virus; experiment: Antiviral activity against Hepatitis B virus infected in human HepG2.2.15 cells assessed as inhibition of HBsAg secretion at 150 uM after 6 days by ELISA; assay type: functional; settings: HepG2 2.2.15, 144 h; outline: as §2
[25] = tested on: Hepatitis B virus; experiment: Antiviral activity against Hepatitis B virus infected in human HepG2.2.15 cells assessed as inhibition of HBsAg secretion at 75 uM after 9 days by ELISA; assay type: functional; settings: HepG2 2.2.15, 216 h; outline: as §2
[26] = tested on: Hepatitis B virus; experiment: Antiviral activity against Hepatitis B virus infected in human HepG2.2.15 cells assessed as inhibition of HBeAg secretion at 300 uM after 6 days by ELISA; assay type: functional; settings: HepG2 2.2.15, 144 h; outline: as §2
[27] = tested on: Hepatitis B virus; experiment: Antiviral activity against Hepatitis B virus infected in human HepG2.2.15 cells assessed as inhibition of HBsAg secretion at 37.5 uM after 6 days by ELISA; assay type: functional; settings: HepG2 2.2.15, 144 h; outline: as §2
[28] = tested on: Hepatitis B virus; experiment: Antiviral activity against Hepatitis B virus infected in human HepG2.2.15 cells assessed as cell survival at 150 uM after 9 days (reference value: 100%); assay type: functional; settings: HepG2 2.2.15, 216 h; outline: as §3
[29] = tested on: Hepatitis B virus; experiment: Antiviral activity against Hepatitis B virus infected in human HepG2.2.15 cells assessed as inhibition of HBsAg secretion at 150 uM after 3 days by ELISA; assay type: functional; settings: HepG2 2.2.15, 72 h; outline: as §2
[30] = tested on: Hepatitis B virus; experiment: Antiviral activity against Hepatitis B virus infected in human HepG2.2.15 cells assessed as inhibition of HBeAg secretion at 300 uM after 9 days by ELISA; assay type: functional; settings: HepG2 2.2.15, 216 h; outline: as §2
[31] = tested on: Hepatitis B virus; experiment: Antiviral activity against Hepatitis B virus infected in human HepG2.2.15 cells assessed as inhibition of HBeAg secretion at 150 uM after 6 days by ELISA; assay type: functional; settings: HepG2 2.2.15, 144 h; outline: as §2
[32] = tested on: Hepatitis B virus; experiment: Antiviral activity against Hepatitis B virus infected in human HepG2.2.15 cells assessed as inhibition of HBsAg secretion at 75 uM after 3 days by ELISA; assay type: functional; settings: HepG2 2.2.15, 72 h; outline: as §2

Compound: O=C(O)/C=C/c1ccc2c(c1)OCO2
Ratio CC50/IC50 [1]: 1.16
IC50 [2]: 433 µM
IC50 [3]: 526 µM
Ratio CC50/IC50 [4]: 0.96
CC50 at 216 h [5]: 503 µM

IC50 [2]: 143 µM
IC50 [3]: 150 µM
Compound: COc1cc(/C=C/C(=O)O/N=C/c2ccccn2)cc(OC)c1OC
inhibition at 300 µM [6]: 34.2%
Ratio CC50/IC50 [1]: 5.52
inhibition at 300 µM [7]: 40.5%
inhibition at 37.5 µM [8]: 21.4%
inhibition at 300 µM [9]: 15.1%
inhibition at 75 µM [10]: 20.3%
inhibition at 150 µM [11]: 47.3%
inhibition at 150 µM [12]: 28.2%
viability at 300 µM [13]: 89%
inhibition at 300 µM [14]: 66.7%
inhibition at 150 µM [15]: 47.9%
viability at 37.5 µM [16]: 108%
inhibition at 75 µM [17]: 41.2%
inhibition at 37.5 µM [18]: 24.1%
viability at 75 µM [19]: 107%
inhibition at 37.5 µM [20]: 30.2%
Ratio CC50/IC50 [4]: 5.25
inhibition at 75 µM [21]: 17.2%
inhibition at 37.5 µM [22]: 13.4%
inhibition at 75 µM [23]: 29.2%
CC50 at 216 h [5]: 787 µM
inhibition at 150 µM [24]: 29.6%
inhibition at 75 µM [25]: 39.2%
inhibition at 300 µM [26]: 53.6%
inhibition at 37.5 µM [27]: 12.7%
viability at 150 µM [28]: 98.1%
inhibition at 150 µM [29]: 8.39%
inhibition at 300 µM [30]: 61.1%
inhibition at 150 µM [31]: 35.1%
inhibition at 75 µM [32]: 2.96%

Compound: COc1cc(C=O)cc(OC)c1OC
CC50 at 216 h [5]: > 1500 µM

Source: ChEMBL document CHEMBL3576819, “Design, synthesis, biological evaluation and molecular docking studies of phenylpropanoid derivatives as potent anti-hepatitis B virus agents” (Eur J Med Chem, 2015)
